The values that follow come from ChEMBL document CHEMBL4842338, “System-oriented optimization of multi-target 2,6-diaminopurine derivatives: Easily accessible broad-spectrum antivirals active against flaviviruses, influenza virus and SARS-CoV-2” (Eur J Med Chem, 2021).

Calls of active or inactive are those of the source. The rule behind the calls is not given here.

A word on the IC50: it is the point on the concentration scale where inhibition reaches its midpoint. Usually CC50 stands for the concentration at which the toxic effect on the cells reaches its halfway point.

The target in one series is CDK9/cyclin T1 (Homo sapiens, UniProt P50750). Kind of series: Inhibition of human full length CDK9/ His-tagged cT1 assessed as residual activity at 5 uM using CDKtide as a substrate in the presence of BSA incubated for 10 mins by scintillation counting analysis relative to control. The format is protein-complex assay. The settings on record: full length CDK9/His-tagged cyclin T1 complex, probe CDKtide, read-out: Activity. In short, it runs like this: (§1)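 Compounds at fixed 5 μM; 10–50 ng kinase, substrate and NP-40/BSA per supplementary table, 10 μL at 30 °C for 10 min in low-binding tubes. Reactions spotted on filter, dried, scintillation counted. Mean ± SD of two independent experiments.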

The nature of series [1]: Selectivity index, ratio of CC50 for human A549 cells to IC50 for Influenza A Puerto Rico/8/34/H1N1 infected in human A549 cells. The format is toxicity, cell-based. The settings on record: read-out: Selectivity Index. Summed up: (§2)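 MDCK or A549 cells (2.5 × 10⁵/well) infected with A/Puerto Rico/8/34 H1N1 for 1 h at 37 °C, then washed. Compound (0.5–20 μM) added in 2% FBS medium for 24 h, with DMSO final ≤0.2%. Virus in supernatants read by hemagglutination. CC₅₀ by MTT (2 × 10⁴ cells/well, same concentrations, 24 h, absorbance 570 nm). SI = CC₅₀/IC₅₀.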

Series [2] has as its target Abl (Tyrosine-protein kinase ABL1) (Homo sapiens, UniProt P00519). The experiment in a line: Inhibition of human recombinant N terminal His6 tagged Abl (27 to end residue) assessed as residual activity at 5 uM using KKGEAIYAADFA-NH2 as a substrate in the presence of NP-40 incubated for 10 mins by scintillation counting analysis relative to control. The note with it: probe KKGEAIYAADFA-NH2, read-out: Activity. Summed up:
as §1

Another series concerns West Nile virus. Kind of series: Antiviral activity against West Nile virus lineage 1 (Italy/2009) infected in pre-seeded Huh-7 cells assessed as inhibition of viral replication incubated for 48 hrs by immunodetection based direct yield reduction assay. The format is functional, organism-based. The note with it: West Nile virus, lineage 1 (Italy/2009), Huh-7, 48 h; read-out: IC50.

For series [3], the target named is Src (Proto-oncogene tyrosine-protein kinase Src) (Homo sapiens, UniProt P12931). Kind of series: Inhibition of human recombinant N terminal His6 tagged full length Src assessed as residual activity at 5 uM using KVEKIGEGTYGVVYK as a substrate in the presence of NP-40 incubated for 10 mins by scintillation counting analysis relative to control. The settings on record: probe KVEKIGEGTYGVVYK, read-out: Activity. In short, it runs like this:
as §1

Series [4] can be described thus: Inhibition of Dengue virus 2 […] RNA dependent RNA polymerase incubated for 10 mins by picogreen staining based fluorescent analysis (Rvb= 0.27+/-0.03 uM). On the set-up: species or system dengue virus type 2.
The test system of another series is MDCK. The experiment in a line: Cytotoxicity against MDCK cells assessed as reduction in cell viability measured after 24 hrs by MTT assay. The format is cell-based, Canis lupus familiaris. The settings on record: dog, mdck, 24 h. On the technique in general: Tetrazolium assays rely on reduction of a dye to a coloured formazan, in cell work by metabolically active cells.

The target in series [5] is Fyn (Tyrosine-protein kinase Fyn) (Homo sapiens, UniProt P06241). The experiment in a line: Inhibition of human recombinant N terminal His6 tagged full length Fyn assessed as residual activity at 5 uM using […] as a substrate in the presence of NP-40 incubated for 10 mins by scintillation counting analysis relative to control. The note with it: probe […], read-out: Activity. In short, it runs like this:
as §1

Series [6] can be described thus: Selectivity index, ratio of CC50 for MDCK cells to IC50 for Influenza A Puerto Rico/8/34/H1N1 infected in MDCK cells. The series is classed as toxicity, cell-based. The settings on record: dog, read-out: Selectivity Index. In short, it runs like this:
as §2

For a further series, the system named is Zika virus. Kind of series: Antiviral activity against Zika virus H/PF/2013 infected in pre-seeded Huh-7 cells assessed as inhibition of viral replication incubated for 72 hrs by immunodetection based secondary yield reduction assay. The series is classed as functional, organism-based. The note with it: H/PF/2013, Huh-7, 72 h.
The nature of series [7]: Inhibition of full length ZIKV NS5-MTase domain using 7MeGpppAC4 as a substrate incubated for 30 mins by filter binding assay. On the set-up: species or system Zika virus.
The subject of another series is A549. Kind of series: Cytotoxicity against human A549 cells assessed as reduction in cell viability measured after 24 hrs by MTT assay. The note with it: a549, 24 h. The series is classed as cell-based.
Series [8] concerns Influenza A virus. The experiment in a line: Antiviral activity against Influenza A Puerto Rico/8/34/H1N1 infected in human A549 cells assessed as inhibition of viral replication after 24 hrs by hemagglutination assay. The series is classed as functional, organism-based. The note with it: A/Puerto Rico/8/1934(H1N1), A549, 24 h.
The nature of series [9]: Selectivity index, ratio of CC50 for human Huh-7 cells to IC50 for Dengue virus serotype 2 New Guinea C infected in pre-seeded Huh-7 cells assessed as inhibition of viral replication incubated for 72 hrs by immunodetection based secondary yield reduction assay. The note with it: read-out: Selectivity Index. The format is toxicity, cell-based.
Series [10] in a line: Selectivity index, ratio of CC50 for human Huh-7 cells to IC50 for Zika virus H/PF/2013 infected in pre-seeded Huh-7 cells assessed as inhibition of viral replication incubated for 72 hrs by immunodetection based secondary yield reduction assay. The format is toxicity, cell-based. The note with it: read-out: Selectivity Index.
A further series has as its system dengue virus type 2. The experiment in a line: Antiviral activity against Dengue virus serotype 2 New Guinea C infected in pre-seeded Huh-7 cells assessed as inhibition of viral replication incubated for 72 hrs by immunodetection based secondary yield reduction assay. The format is functional, organism-based. The note with it: Dengue virus, New Guinea C, Huh-7, 72 h; read-out: IC50.

Series [11] is described as follows: Antioxidant activity assessed as inhibition of ABTS radical scavenging activity at 10 uM to 1 mM measured after 10 mins. The format is functional. In short, it runs like this: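 ABTS radical solution diluted in ethanol (1:100) to A734 0.70; 3.0 mL mixed with 30 μL sample in DMSO at 10 μM–1 mM; A734 read after exactly 10 min; ascorbic acid reference; % scavenging = (A0−As)/A0×100.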

The next series has as its system Huh-7. Kind of series: Cytotoxicity against human Huh-7 cells assessed as reduction in cell viability by Celltiter-Glo luminescent cell viability assay. The series is classed as cell-based. The note with it: huh-7. In short, it runs like this:
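Compound-exposed cells assessed by CellTiter-Glo luminescence versus DMSO control; CC50 from dose-response.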
In general terms: In ATP-based viability assays light output follows the ATP content of the culture.

Series [12] is described as follows: Inhibition of full length ZIKA virus NS5 RNA dependent RNA polymerase incubated for 10 mins by picogreen staining based fluorescent analysis (Rvb= 1+/-0.2 uM).
A short description of series [13]: Selectivity index, ratio of CC50 for human Huh-7 cells to IC50 for West Nile virus lineage 1 (Italy/2009) infected in pre-seeded Huh-7 cells assessed as inhibition of viral replication incubated for 48 hrs by immunodetection based direct yield reduction assay. The format is toxicity, cell-based. The settings on record: read-out: Selectivity Index. Summed up: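 Direct yield reduction in Huh7 cells (7000/well), infected with 50 TCID₅₀ of DENV or ZIKV, or 25 TCID₅₀ of WNV. Adsorption 1 h at 37 °C, then virus removed and serial compound dilutions added. Incubated 72 h (DENV, ZIKV) or 48 h (WNV). Viral antigen immunodetected on the monolayer. IC₅₀ by non-linear regression, mean of three experiments. SI = CC₅₀ (Huh7, CellTiter-Glo luminescence)/IC₅₀.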

Series [14] can be described thus: Inhibition of DENV NS5-MTase domain using GpppA2'OMe-RNA74 as a substrate incubated for 30 mins by filter binding assay. Also on record: species or system dengue virus type 2. In short, it runs like this:
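MTase (1 μM) incubated with increasing inhibitor in 40 mM Tris-HCl pH 7.5, 5 mM DTT, 10 μM AdoMet ([3H]-labelled), 0.5 μM GpppA2′OMe-RNA74 substrate, 30 °C for 30 min; stopped in ice-cold 100 μM AdoHcy; DEAE filter binding, scintillation counting.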

For series [15], the system named is Influenza A virus. Kind of series: Antiviral activity against Influenza A Puerto Rico/8/34/H1N1 infected in MDCK cells assessed as inhibition of viral replication measured in supernatants of infected cells after 24 hrs by hemagglutination assay. The note with it: A/Puerto Rico/8/1934(H1N1). The series is classed as functional, organism-based.
In series [16] the target is PIK3CA (Phosphatidylinositol 4,5-bisphosphate 3-kinase catalytic subunit alpha isoform) (Homo sapiens, UniProt P42336). Kind of series: Inhibition of human full length PIK3CA assessed as residual activity at 5 uM using PI:PS (1:3) as a substrate incubated for 10 mins by scintillation counting analysis relative to control. The note with it: full length PIK3CA enzyme, probe PI:PS (1:3), read-out: Activity. Summed up:
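Radiometric kinase reaction with 10–50 ng enzyme and compound fixed at 5 μM, 10 μL at 30 °C for 10 min. Reactions spotted on filter and counted by scintillation. Residual activity is the mean ± SD of two independent experiments.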

The nature of series [17]: Inhibition of full length Dengue virus 2 NS5 RNA dependent RNA polymerase incubated for 10 mins by picogreen staining based fluorescent analysis (Rvb= 0.32+/-0.05 uM). On the set-up: species or system dengue virus type 2.

Sequence of Abl (Tyrosine-protein kinase ABL1) (P00519 whole entry): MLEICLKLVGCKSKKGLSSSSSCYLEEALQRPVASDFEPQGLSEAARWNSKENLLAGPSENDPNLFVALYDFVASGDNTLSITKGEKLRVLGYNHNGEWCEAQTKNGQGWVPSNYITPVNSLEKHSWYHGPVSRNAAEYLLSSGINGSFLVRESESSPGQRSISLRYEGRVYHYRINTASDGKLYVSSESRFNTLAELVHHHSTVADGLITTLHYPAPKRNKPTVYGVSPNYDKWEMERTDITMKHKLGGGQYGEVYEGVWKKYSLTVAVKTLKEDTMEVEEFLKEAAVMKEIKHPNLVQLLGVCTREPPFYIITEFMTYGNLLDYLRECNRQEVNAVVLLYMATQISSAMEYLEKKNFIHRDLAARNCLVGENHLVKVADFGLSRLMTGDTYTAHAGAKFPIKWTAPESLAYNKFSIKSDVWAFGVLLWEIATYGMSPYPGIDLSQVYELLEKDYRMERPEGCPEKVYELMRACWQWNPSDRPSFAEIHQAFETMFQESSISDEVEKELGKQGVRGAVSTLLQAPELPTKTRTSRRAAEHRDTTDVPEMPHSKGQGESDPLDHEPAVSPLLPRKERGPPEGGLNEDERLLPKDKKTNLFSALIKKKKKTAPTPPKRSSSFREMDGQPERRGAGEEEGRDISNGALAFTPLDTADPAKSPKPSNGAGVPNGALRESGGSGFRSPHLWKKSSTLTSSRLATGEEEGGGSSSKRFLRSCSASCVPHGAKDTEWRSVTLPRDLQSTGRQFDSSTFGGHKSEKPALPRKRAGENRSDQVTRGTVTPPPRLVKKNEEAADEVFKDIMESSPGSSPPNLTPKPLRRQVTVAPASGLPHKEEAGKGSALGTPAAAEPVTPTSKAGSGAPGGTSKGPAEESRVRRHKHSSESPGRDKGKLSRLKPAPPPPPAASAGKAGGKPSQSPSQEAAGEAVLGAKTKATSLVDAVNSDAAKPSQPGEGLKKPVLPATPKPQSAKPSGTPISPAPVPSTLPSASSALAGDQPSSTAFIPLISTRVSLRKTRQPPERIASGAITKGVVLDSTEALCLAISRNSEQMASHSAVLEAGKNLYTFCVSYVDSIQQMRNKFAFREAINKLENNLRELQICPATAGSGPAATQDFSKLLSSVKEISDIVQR
Sequence of Src (Proto-oncogene tyrosine-protein kinase Src) (P12931 2-536 limits assumed): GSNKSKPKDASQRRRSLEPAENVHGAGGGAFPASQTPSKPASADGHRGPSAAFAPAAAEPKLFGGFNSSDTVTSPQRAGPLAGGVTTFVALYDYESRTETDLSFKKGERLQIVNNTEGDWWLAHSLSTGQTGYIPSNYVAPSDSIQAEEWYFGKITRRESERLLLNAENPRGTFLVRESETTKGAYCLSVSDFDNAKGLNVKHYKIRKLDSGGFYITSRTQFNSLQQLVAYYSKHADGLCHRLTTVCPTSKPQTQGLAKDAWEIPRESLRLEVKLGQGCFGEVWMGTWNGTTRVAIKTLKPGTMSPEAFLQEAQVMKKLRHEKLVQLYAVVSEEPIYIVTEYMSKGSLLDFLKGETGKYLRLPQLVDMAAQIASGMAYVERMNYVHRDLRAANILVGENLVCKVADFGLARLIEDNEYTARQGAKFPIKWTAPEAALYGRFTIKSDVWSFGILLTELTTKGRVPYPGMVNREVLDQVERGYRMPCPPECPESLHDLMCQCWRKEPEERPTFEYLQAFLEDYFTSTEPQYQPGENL
Sequence of PIK3CA (Phosphatidylinositol 4,5-bisphosphate 3-kinase catalytic subunit alpha isoform) (P42336 whole entry, canonical isoform): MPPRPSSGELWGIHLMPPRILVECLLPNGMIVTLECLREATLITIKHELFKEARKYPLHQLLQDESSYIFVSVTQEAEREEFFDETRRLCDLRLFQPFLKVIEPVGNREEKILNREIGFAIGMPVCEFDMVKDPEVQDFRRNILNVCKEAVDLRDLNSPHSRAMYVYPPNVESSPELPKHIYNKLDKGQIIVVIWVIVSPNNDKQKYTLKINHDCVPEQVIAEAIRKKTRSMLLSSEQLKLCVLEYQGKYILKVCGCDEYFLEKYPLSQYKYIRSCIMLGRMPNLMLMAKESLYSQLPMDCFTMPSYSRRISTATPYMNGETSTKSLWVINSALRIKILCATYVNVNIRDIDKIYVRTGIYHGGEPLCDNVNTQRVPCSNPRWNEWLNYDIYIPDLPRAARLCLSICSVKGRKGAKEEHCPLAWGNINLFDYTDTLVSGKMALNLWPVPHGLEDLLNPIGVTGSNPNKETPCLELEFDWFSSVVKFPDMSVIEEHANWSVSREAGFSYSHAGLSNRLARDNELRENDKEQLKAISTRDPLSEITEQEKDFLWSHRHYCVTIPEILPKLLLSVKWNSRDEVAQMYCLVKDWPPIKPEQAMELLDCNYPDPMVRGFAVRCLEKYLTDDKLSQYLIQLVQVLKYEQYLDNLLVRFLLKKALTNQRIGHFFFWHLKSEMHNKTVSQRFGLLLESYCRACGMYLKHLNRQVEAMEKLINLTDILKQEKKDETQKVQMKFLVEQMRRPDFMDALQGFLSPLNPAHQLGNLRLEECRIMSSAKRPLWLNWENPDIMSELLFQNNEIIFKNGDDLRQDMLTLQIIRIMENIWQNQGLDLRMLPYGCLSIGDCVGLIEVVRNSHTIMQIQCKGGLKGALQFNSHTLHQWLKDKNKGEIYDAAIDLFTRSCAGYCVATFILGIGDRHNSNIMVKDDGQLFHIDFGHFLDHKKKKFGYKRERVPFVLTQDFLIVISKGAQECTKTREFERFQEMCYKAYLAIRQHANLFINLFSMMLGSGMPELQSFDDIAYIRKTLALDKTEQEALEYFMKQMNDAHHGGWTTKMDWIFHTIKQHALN
Sequence of Fyn (Tyrosine-protein kinase Fyn) (P06241 whole entry): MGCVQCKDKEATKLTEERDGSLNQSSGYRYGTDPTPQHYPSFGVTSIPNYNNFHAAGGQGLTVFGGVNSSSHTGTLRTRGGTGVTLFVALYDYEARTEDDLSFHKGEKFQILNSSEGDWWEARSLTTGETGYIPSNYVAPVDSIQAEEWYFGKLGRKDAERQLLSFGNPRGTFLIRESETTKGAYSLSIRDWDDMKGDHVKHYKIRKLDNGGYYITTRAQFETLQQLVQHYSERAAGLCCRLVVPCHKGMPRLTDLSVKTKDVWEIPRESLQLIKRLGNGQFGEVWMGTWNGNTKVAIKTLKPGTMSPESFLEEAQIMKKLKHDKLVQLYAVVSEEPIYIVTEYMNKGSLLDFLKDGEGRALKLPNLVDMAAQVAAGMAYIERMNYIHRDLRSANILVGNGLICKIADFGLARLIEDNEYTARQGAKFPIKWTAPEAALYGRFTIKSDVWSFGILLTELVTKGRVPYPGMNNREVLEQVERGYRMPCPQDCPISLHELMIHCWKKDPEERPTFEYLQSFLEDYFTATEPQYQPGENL
Sequence of CDK9/cyclin T1 (O60563 whole entry): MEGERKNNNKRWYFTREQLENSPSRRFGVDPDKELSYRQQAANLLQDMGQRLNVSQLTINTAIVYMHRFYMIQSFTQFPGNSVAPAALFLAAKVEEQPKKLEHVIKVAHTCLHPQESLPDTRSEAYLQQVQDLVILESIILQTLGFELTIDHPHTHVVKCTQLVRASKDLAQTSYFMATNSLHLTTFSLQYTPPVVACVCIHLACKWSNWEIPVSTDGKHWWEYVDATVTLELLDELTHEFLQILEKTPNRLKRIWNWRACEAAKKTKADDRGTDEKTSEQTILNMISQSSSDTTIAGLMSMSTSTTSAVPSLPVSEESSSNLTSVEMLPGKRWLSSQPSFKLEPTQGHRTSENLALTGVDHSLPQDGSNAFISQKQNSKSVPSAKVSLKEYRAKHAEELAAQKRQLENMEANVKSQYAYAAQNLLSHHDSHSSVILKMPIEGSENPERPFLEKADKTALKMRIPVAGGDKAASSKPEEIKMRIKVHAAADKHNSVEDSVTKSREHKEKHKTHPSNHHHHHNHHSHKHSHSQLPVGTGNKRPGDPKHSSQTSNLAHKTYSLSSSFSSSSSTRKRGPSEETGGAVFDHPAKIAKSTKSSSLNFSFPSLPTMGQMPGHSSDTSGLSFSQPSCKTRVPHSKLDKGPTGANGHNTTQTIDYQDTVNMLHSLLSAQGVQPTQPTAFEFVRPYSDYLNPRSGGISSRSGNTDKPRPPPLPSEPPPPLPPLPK
Sequence of CDK9/cyclin T1 (P50750 whole entry): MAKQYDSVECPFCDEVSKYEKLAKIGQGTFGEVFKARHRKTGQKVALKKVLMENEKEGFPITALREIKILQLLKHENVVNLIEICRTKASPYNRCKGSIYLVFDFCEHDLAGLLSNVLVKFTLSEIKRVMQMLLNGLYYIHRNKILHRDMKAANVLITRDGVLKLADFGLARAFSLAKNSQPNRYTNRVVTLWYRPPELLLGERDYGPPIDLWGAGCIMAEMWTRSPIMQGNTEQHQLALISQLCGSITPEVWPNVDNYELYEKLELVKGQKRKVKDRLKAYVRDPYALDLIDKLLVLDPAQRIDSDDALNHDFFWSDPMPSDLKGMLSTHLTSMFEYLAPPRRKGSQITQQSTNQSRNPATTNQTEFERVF

Turning to `Fc1cccc(NNc2nc(NCCOc3ccccc3)nc3[nH]cnc23)c1`, the activity at 10 min, 5 µM at CDK9/cyclin T1 is 88%; in series [2] it was 67%; in series [3], 84%; in series [5], above 98%; in [16], 77%. The selectivity ratio in series [1] is 3.5; in series [6], above 5.3. The IC50 is 1.1 µM in the series with West Nile virus; above 100 µM in series [4]; 2.4 µM in the series with Zika virus; “Not Active” in series [7]; 14.9 µM in the series with Influenza A virus [8]; 3.4 µM in the series with dengue virus type 2. Also, the 50% inhibitory concentration (IC50) in series [12] is 105 µM; in series [14], “Not Active”; with Influenza A virus [15] it was 6.3 µM; in series [17] it was 153 µM. Moreover, the values for the CC50 with MDCK, in the series on A549 and in the series with Huh-7 were 136 µM, 52.4 µM and 20 µM, respectively. The selectivity ratio at 72 h in series [9] was determined as 6; in series [10], 8. Besides, the Activity result in [11] is “Active”. Moreover, in [13], the selectivity ratio at 48 h was 18.
